In ChEMBL document CHEMBL1134284, “The biological effects of structural variation at the meta position of the aromatic rings and at the end of the alkenyl chain in the alkenyldiarylmethane series of non-nucleoside reverse transcriptase inhibitors” (J Med Chem, 2001):

Tests used:
[1] = system: Human immunodeficiency virus type 1 (RF/HAT ISOLATE); test: Inhibitory concentration for cytopathicity of HIV-1RF in CEM-SS cells; format: functional, organism-based; details: Human immunodeficiency virus 1, RF
Method in brief: (§1)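 CEM-SS cells kept in RPMI 1640 with 10% heat-inactivated FBS, 2 mM glutamine, penicillin/streptomycin. Microtiter assay with cytopathic HIV-1 RF, or mock infection for toxicity. Viability read by MTS/phenazine ethosulfate reduction (absorbance 490 nm) 6 days after infection. […] Triplicate.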

[2] = Ratio of CC50/EC50 was determined; format: cell-based; details: human, CEM-SS cells; read-out: TI
Method in brief: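 HIV-1 RF–infected CEM-SS cells (RPMI 1640, 10% heat-inactivated FBS, 2 mM glutamine, penicillin/streptomycin), plus mock-infected CEM-SS in parallel. Cell killing and viability were read by MTS/phenazine ethosulfate reduction at 490 nm 6 days after infection. […] Index = CC50 ÷ EC50. Triplicate tests.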

CEM-SS [3] = test: Concentration required for cytotoxicity against mock infected CEM-SS cells; format: functional; details: Homo sapiens; method in brief: as §1
[4] = biological target: Human immunodeficiency virus type 1 reverse transcriptase (Human immunodeficiency virus 1, UniProt Q72547); test: Inhibitory activity against HIV-1 Reverse Transcriptase with rCdG as the template primer
Method in brief: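 Cell-free assay with purified recombinant HIV-1 RT (p66/p51 dimer). Activity measured as [32P]GTP incorporation into the poly(rC)/oligo(dG) homopolymer template/primer. IC50 is reported as inhibition of enzyme activity.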

CEM-SS [5] = test: Inhibitory concentration for cytopathicity of HIV-1RF in CEM-SS cells; Not active; format: functional, cell-based, Homo sapiens; method in brief: as §1

| SMILES | EC50 [1] [µM] | selectivity ratio [2] | CC50 (CEM-SS [3]) [µM] | IC50 [4] [µM] | EC50 (CEM-SS [5]) |
| --- | --- | --- | --- | --- | --- |
| CCCOC(=O)CCCC=C(c1cc(C)c(OC)c(C(=O)OC)c1)c1cc(C)c(OC)c(C(=O)OC)c1 | 1.29 | 4.2 | 5.4 | 29.7 | – |
| COC(=O)c1cc(C(=CCCCc2ccccc2)c2cc(Cl)c(OC)c(C(=O)OC)c2)cc(Cl)c1OC | 1.7 | > 43 | > 200 | > 100 | – |
| C#CCCCC=C(c1cc(Cl)c(OC)c(C(=O)OC)c1)c1cc(Cl)c(OC)c(C(=O)OC)c1 | 1.3 | 33 | 42.7 | – | – |
| C=CCCCC=C(c1cc(Br)c(OC)c(C(=O)OC)c1)c1cc(Br)c(OC)c(C(=O)OC)c1 | 8.2 | > 24 | > 200 | 99 | – |
| COC(=O)c1cc(C(=CCCCc2ccccc2)c2cc(Br)c(OC)c(C(=O)OC)c2)cc(Br)c1OC | 13.1 | > 15 | > 200 | > 100 | – |
| C=CCCCC=C(c1cc(Cl)c(OC)c(C(=O)OC)c1)c1cc(Cl)c(OC)c(C(=O)OC)c1 | 13 | > 15 | > 200 | 258 | – |
| CCCCCC=C(c1cc(Cl)c(OC)c(C(=O)OC)c1)c1cc(Cl)c(OC)c(C(=O)OC)c1 | 16 | > 1.8 | > 29.1 | – | – |
| COC(=O)CCCC=C(c1cc(C(=O)OC)c(OC)c(C(F)(F)F)c1)c1cc(C(=O)OC)c(OC)c(C(F)(F)F)c1 | 14.3 | 1.2 | 17.2 | > 200 | – |
| COC(=O)NCCC=C(c1cc(C)c(OC)c(C(=O)OC)c1)c1cc(C)c(OC)c(C(=O)OC)c1 | 0.21 | 59 | 12.4 | 4.93 | – |
| COC(=O)c1cc(C(=CCCCC(=O)N(C)C)c2cc(C)c(OC)c(C(=O)OC)c2)cc(C)c1OC | 1.51 | 4.91 | 7.4 | 5.65 | – |
| COC(=O)c1cc(C(=CCCCC(=O)OCC[Si](C)(C)C)c2cc(C)c(OC)c(C(=O)OC)c2)cc(C)c1OC | 95.4 | > 2.1 | > 200 | > 100 | – |
| COC(=O)c1cc(C(=CCCCSC)c2cc(Cl)c(OC)c(C(=O)OC)c2)cc(Cl)c1OC | 5.31 | > 3.77 | > 20 | > 100 | – |
| CCCCCC=C(c1cc(F)c(OC)c(C(=O)OC)c1)c1cc(F)c(OC)c(C(=O)OC)c1 | – | – | 13.4 | – | – |
| CCOC(=O)CCCC=C(c1cc(C)c(OC)c(C(=O)OC)c1)c1cc(C)c(OC)c(C(=O)OC)c1 | 0.03 | 297 | 8.91 | 0.181 | – |
| CCNC(=O)NCCC=C(c1cc(Cl)c(OC)c(C(=O)OC)c1)c1cc(Cl)c(OC)c(C(=O)OC)c1 | – | – | 14.6 | > 100 | Not Active |
| COC(=O)c1cc(C(=CCCN2CCOC2=O)c2cc(Br)c(OC)c(C(=O)OC)c2)cc(Br)c1OC | 0.02 | 104 | 1.95 | 0.499 | – |
| COC(=O)NCCC=C(c1cc(Br)c(OC)c(C(=O)OC)c1)c1cc(Br)c(OC)c(C(=O)OC)c1 | 0.2 | 40.5 | 8.1 | 2.39 | – |
| COC(=O)c1cc(C(=CCCC[S+](C)[O-])c2cc(Cl)c(OC)c(C(=O)OC)c2)cc(Cl)c1OC (stereo not drawn) | 11.7 | 3.15 | 36.9 | – | – |
| COC(=O)c1cc(C(=CCCN2CCOC2=O)c2cc(Cl)c(OC)c(C(=O)OC)c2)cc(Cl)c1OC | 2.15 | 6.02 | 13 | 9.47 | – |
| CCCCCC=C(c1cc(C(=O)OC)c(OC)c(C(F)(F)F)c1)c1cc(C(=O)OC)c(OC)c(C(F)(F)F)c1 | – | – | 106 | – | Not Active |

| SMILES | EC50 [1] [µM] | selectivity ratio [2] | CC50 (CEM-SS [3]) [µM] | IC50 [4] [µM] | EC50 (CEM-SS [5]) |
| --- | --- | --- | --- | --- | --- |
| COC(=O)c1cc(C(=CCCCC(=O)N(C)C)c2cc(Cl)c(OC)c(C(=O)OC)c2)cc(Cl)c1OC | 0.38 | 6.94 | 2.65 | 0.687 | – |
| COC(=O)c1cc(C(=CCCNC(=O)OCC(C)C)c2cc(C)c(OC)c(C(=O)OC)c2)cc(C)c1OC | 0.76 | 6.73 | 5.13 | 2.95 | – |
| COC(=O)NCCC=C(c1cc(Cl)c(OC)c(C(=O)OC)c1)c1cc(Cl)c(OC)c(C(=O)OC)c1 | 1.22 | 10.2 | 12.4 | 4.43 | – |
| COC(=O)c1cc(C(=CCCCC(=O)OC(C)C)c2cc(Cl)c(OC)c(C(=O)OC)c2)cc(Cl)c1OC | 0.84 | 42.9 | 36.1 | > 100 | – |
| CCOC(=O)NCCC=C(c1cc(C)c(OC)c(C(=O)OC)c1)c1cc(C)c(OC)c(C(=O)OC)c1 | 0.67 | 5.34 | 3.59 | 0.016 | – |
| COC(=O)c1cc(C(=CCCCS(C)(=O)=O)c2cc(Cl)c(OC)c(C(=O)OC)c2)cc(Cl)c1OC | – | – | 14.9 | – | Not Active |
| COC(=O)CCCC=C(c1cc(F)c(OC)c(C(=O)OC)c1)c1cc(F)c(OC)c(C(=O)OC)c1 | 1.9 | 36 | 68.3 | – | – |
| COC(=O)c1cc(C(=CCCCC(=O)SC)c2cc(Cl)c(OC)c(C(=O)OC)c2)cc(Cl)c1OC | 2.42 | 5.15 | 12.5 | – | – |
| COC(=O)c1cc(C(=CCCCC(=O)N2CCCCC2)c2cc(C)c(OC)c(C(=O)OC)c2)cc(C)c1OC | 5.37 | 2.74 | 14.7 | 7.12 | – |
| CCCCCC=C(c1cc(I)c(OC)c(C(=O)OC)c1)c1cc(I)c(OC)c(C(=O)OC)c1 | – | – | > 316 | – | – |
| CCCOC(=O)CCCC=C(c1cc(Br)c(OC)c(C(=O)OC)c1)c1cc(Br)c(OC)c(C(=O)OC)c1 | 1.14 | > 17.5 | > 20 | 9.15 | – |
| COC(=O)c1cc(C(=CCCCC(=O)OC(C)C)c2cc(Br)c(OC)c(C(=O)OC)c2)cc(Br)c1OC | 4.33 | 3.79 | 16.4 | 70.8 | – |
| C#CCCCC=C(c1cc(Br)c(OC)c(C(=O)OC)c1)c1cc(Br)c(OC)c(C(=O)OC)c1 | 4.7 | > 43 | > 200 | 6 | – |
| CCCOC(=O)CCCC=C(c1cc(Cl)c(OC)c(C(=O)OC)c1)c1cc(Cl)c(OC)c(C(=O)OC)c1 | 1.29 | 10.8 | 13.9 | 8.3 | – |
| CCOC(=O)NCCC=C(c1cc(Cl)c(OC)c(C(=O)OC)c1)c1cc(Cl)c(OC)c(C(=O)OC)c1 | 0.71 | 17.2 | 12.2 | 1.93 | – |
| CCCCCC=C(c1cc(C)c(OC)c(C(=O)OC)c1)c1cc(C)c(OC)c(C(=O)OC)c1 | 6.8 | 2.5 | 17.2 | 1 | – |
| COC(=O)c1cc(C(=CCCCC(OC)OC)c2cc(Cl)c(OC)c(C(=O)OC)c2)cc(Cl)c1OC | – | – | 18.1 | > 100 | – |
| CCSC(=O)CCCC=C(c1cc(Cl)c(OC)c(C(=O)OC)c1)c1cc(Cl)c(OC)c(C(=O)OC)c1 | 3.95 | 3.2 | 12.6 | – | – |
| COC(=O)CCCC=C(c1cc(C)c(OC)c(C(=O)OC)c1)c1cc(C)c(OC)c(C(=O)OC)c1 | 0.25 | 24 | 6 | < 1 | – |
| CCCCCC=C(c1ccc(OC)c(C(=O)OC)c1)c1ccc(OC)c(C(=O)OC)c1 | – | – | 14 | – | – |
